Structures are written as SMILES. Values after ≈ are worked out from the molar mass of the structure shown. Active and inactive are the calls of the source. No cut-off for these calls is given here.

For test [1], the system named is Bacillus subtilis. Nature of the test: Antibacterial activity against Bacillus subtilis MTCC 121 at 200 ug/ml after 24 hrs. Format: functional, organism-based. A digest of the protocol: (§1)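 Organisms grown overnight at 37 °C in buffered glucose broth. A loopful (5 mm diameter) was added to buffered glucose broth containing the test compound and incubated at 37 °C for 24 h. Growth was scored against the untreated control as total inhibition, poor, medium or confluent growth.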

Test [2] concerns Bacillus subtilis. Briefly: Antibacterial activity against Bacillus subtilis MTCC 121 at 1 ug/ml after 24 hrs. It is filed as functional, organism-based. A digest of the protocol:
as §1

Test [3] concerns Escherichia coli. Nature of the test: Antibacterial activity against Escherichia coli ATCC 25922 at 500 ug/ml after 24 hrs. It is filed as functional, organism-based. A digest of the protocol:
as §1

Test [4] deals with Bacillus subtilis. Briefly: Antibacterial activity against Bacillus subtilis MTCC 121 at 500 ug/ml after 24 hrs. Format: functional, organism-based. A digest of the protocol: as §1
In a further test the test system is Candida albicans. Nature of the test: Antifungal activity against Candida albicans MTCC 1637 at 30 ug/ml by cup-plate agar diffusion method. It is filed as functional. As to conditions: for zone of inhibition at 30 µg/mL: read-out: DIZ. A digest of the protocol:
(§2)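 Cup-plate agar diffusion assay against the fungal strains, with amphotericin B as the reference standard.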
(In general: A growth-free zone around the sample is the usual read-out of agar diffusion tests.)

The subject of test [5] is Bacillus subtilis. Briefly: Antibacterial activity against Bacillus subtilis MTCC 121 after 24 hrs. Format: functional. As to conditions: MTCC 121, 24 h.
Test [6] has as its system Escherichia coli. Briefly: Antibacterial activity against Escherichia coli ATCC 25922 after 24 hrs. Format: functional. As to conditions: ATCC 25922, 24 h.
The test system of the next test is Aspergillus niger. Nature of the test: Antifungal activity against Aspergillus niger AIIMS isolate at 30 ug/ml by cup-plate agar diffusion method. It is filed as functional. As to conditions: for zone of inhibition at 30 µg/mL: read-out: DIZ. A digest of the protocol:
as §2

Test [7] deals with Bacillus subtilis. Nature of the test: Antibacterial activity against Bacillus subtilis MTCC 121 at 100 ug/ml after 24 hrs. It is filed as functional, organism-based. A digest of the protocol: as §1
For test [8], the system named is Escherichia coli. Nature of the test: Antibacterial activity against Escherichia coli ATCC 25922 at 200 ug/ml after 24 hrs. It is filed as functional, organism-based. A digest of the protocol:
as §1

In test [9] the test system is Escherichia coli. Nature of the test: Antibacterial activity against Escherichia coli ATCC 25922 at 1 ug/ml after 24 hrs. It is filed as functional, organism-based. A digest of the protocol:
as §1

Another test concerns Aspergillus flavus. Briefly: Antifungal activity against Aspergillus flavus AIIMS isolate at 30 ug/ml by cup-plate agar diffusion method. Format: functional. As to conditions: for zone of inhibition at 30 µg/mL: read-out: DIZ. A digest of the protocol:
as §2

For test [10], the system named is Escherichia coli. Briefly: Antibacterial activity against Escherichia coli ATCC 25922 at 10 ug/ml after 24 hrs. Format: functional, organism-based. A digest of the protocol: as §1
Test [11] relates to Bacillus subtilis. Briefly: Antibacterial activity against Bacillus subtilis MTCC 121 at 10 ug/ml after 24 hrs. It is filed as functional, organism-based. A digest of the protocol: as §1

What is called MIC is the least concentration at which growth counts as inhibited. The low end stands for greater potency, the high end for weaker potency. With `Cc1nc2ccccc2n1Cc1nnc(/N=C/c2ccc(N)cc2)s1`, the inhibition result in the test with Bacillus subtilis [1], with Escherichia coli [3], in the test with Bacillus subtilis [4], in the test on Bacillus subtilis [7] and in the test on Escherichia coli [8] was “Active” throughout. Further, the inhibition entry with Bacillus subtilis [2] and in the test with Escherichia coli [9] was “inactive” each time. The zone of inhibition at 30 µg/mL turned out to be 16 mm with Candida albicans, 22 mm in the test with Aspergillus niger and 10 mm with Aspergillus flavus. In addition, the MIC is 100 µg/mL (≈ 287 µM) with Bacillus subtilis [5] and 200 µg/mL (≈ 574 µM) against Escherichia coli [6].
Take `COc1ccc(/C=N/c2nnc(Cn3c(C)nc4ccccc43)s2)cc1`: the inhibition result with Bacillus subtilis [1], in the test on Escherichia coli [3], with Bacillus subtilis [4], with Bacillus subtilis [7] and with Escherichia coli [8] was “Active” throughout. Moreover, the inhibition result in the test with Escherichia coli [10], in the test on Bacillus subtilis [2] and with Escherichia coli [9] was “inactive” throughout. Besides, the figures for the zone of inhibition at 30 µg/mL in the test with Candida albicans, with Aspergillus niger and with Aspergillus flavus were 10 mm, 16 mm and 16 mm, respectively. For the same molecule, the MIC was 100 µg/mL (≈ 275 µM) against Bacillus subtilis [5] and 200 µg/mL (≈ 550 µM) in the test with Escherichia coli [6].
As to `Cc1nc2ccccc2n1Cc1nnc(/N=C/c2ccc(O)cc2)s1`, the inhibition result with Bacillus subtilis [1], with Escherichia coli [3], in the test with Bacillus subtilis [4] and in the test on Escherichia coli [8] was “Active” in each case. The inhibition entry in the test on Bacillus subtilis [2] and with Escherichia coli [9] was “inactive” each time. Moreover, the zone of inhibition at 30 µg/mL with Candida albicans, in the test on Aspergillus niger and in the test on Aspergillus flavus was 16 mm throughout. Moreover, the MIC against Bacillus subtilis [5] and with Escherichia coli [6] was 200 µg/mL (≈ 572 µM) each time.
For the molecule `Cc1nc2ccccc2n1Cc1nnc(N2C(=O)C(Cl)C2c2ccccc2O)s1` (configuration not stated), the inhibition result in the test on Bacillus subtilis [1], in the test on Escherichia coli [3], in the test with Bacillus subtilis [4], with Bacillus subtilis [7] and in the test with Escherichia coli [8] was “Active” in each case. Moreover, the zone of inhibition at 30 µg/mL in the test on Candida albicans amounted to 10 mm; in the test with Aspergillus niger it was 16 mm; with Aspergillus flavus, 10 mm. Besides, the MIC in the test on Bacillus subtilis [5] came out at 100 µg/mL (≈ 235 µM); against Escherichia coli [6], 200 µg/mL (≈ 470 µM). Moreover, the inhibition result in the test on Escherichia coli [9] was “inactive”.
With `Cc1nc2ccccc2n1Cc1nnc(N2C(=O)C(Cl)C2c2cccc(O)c2)s1` (configuration not stated), the inhibition entry with Bacillus subtilis [1], with Escherichia coli [3] and with Bacillus subtilis [4] was “Active” in each case. Further, the inhibition entry with Bacillus subtilis [2] and with Escherichia coli [9] was “inactive” in each case. Besides, the “diameter of the inhibition zone (DIZ)” value in the test on Candida albicans, in the test on Aspergillus niger and in the test on Aspergillus flavus was “inactive” each time. In addition, the MIC against Bacillus subtilis [5] is 200 µg/mL (≈ 470 µM); with Escherichia coli [6], 500 µg/mL (≈ 1170 µM).
`Cc1nc2ccccc2n1Cc1nnc(/N=C/c2ccccc2)s1`: the inhibition entry in the test on Bacillus subtilis [1], in the test with Escherichia coli [3], in the test with Bacillus subtilis [4], with Bacillus subtilis [7] and in the test with Escherichia coli [8] was “Active” throughout. The inhibition entry with Bacillus subtilis [2] and in the test with Escherichia coli [9] was “inactive” throughout. Besides, the zone of inhibition at 30 µg/mL was 16 mm in the test on Candida albicans, 22 mm in the test on Aspergillus niger and 22 mm in the test on Aspergillus flavus. The MIC against Bacillus subtilis [5] stood at 100 µg/mL (≈ 300 µM); in the test on Escherichia coli [6] it was 200 µg/mL (≈ 600 µM).
As to `Cc1nc2ccccc2n1Cc1nnc(/N=C/c2ccccc2O)s1`, the inhibition entry in the test on Bacillus subtilis [1], in the test on Escherichia coli [3], in the test with Bacillus subtilis [4], with Bacillus subtilis [7] and in the test on Escherichia coli [8] was “Active” in each case. In addition, the inhibition result in the test with Escherichia coli [10], in the test on Bacillus subtilis [2] and in the test on Escherichia coli [9] was “inactive” throughout. In addition, the “diameter of the inhibition zone (DIZ)” value in the test with Candida albicans, in the test on Aspergillus niger and with Aspergillus flavus was “inactive” each time. Also, the MIC in the test with Bacillus subtilis [5] came to 100 µg/mL (≈ 286 µM); in the test on Escherichia coli [6], 200 µg/mL (≈ 572 µM).
Take `C[C@@H]1[C@H](O)[C@@H](C)/C=C/C=C/C=C/C=C/C=C/C=C/C=C/[C@H](O[C@@H]2O[C@H](C)[C@@H](O)[C@H](N)[C@@H]2O)C[C@@H]2O[C@](O)(C[C@@H](O)C[C@@H](O)[C@H](O)CC[C@@H](O)C[C@@H](O)CC(=O)O[C@H]1C)C[C@H](O)[C@H]2C(=O)O` [AMPHOTERICIN B]: the zone of inhibition at 30 µg/mL with Candida albicans, with Aspergillus niger and with Aspergillus flavus was 22 mm throughout.
Turning to `Cc1nc2ccccc2n1Cc1nnc(N2C(=O)C(Cl)C2c2ccc(O)cc2)s1` (configuration not stated), the inhibition result in the test with Bacillus subtilis [1], with Escherichia coli [3] and in the test with Bacillus subtilis [4] was “Active” throughout. Further, the inhibition entry in the test with Escherichia coli [10] and in the test on Escherichia coli [9] was “inactive” each time. In addition, the zone of inhibition at 30 µg/mL with Candida albicans, in the test with Aspergillus niger and in the test on Aspergillus flavus was 16 mm throughout. The values for the minimum inhibitory concentration (MIC) in the test on Bacillus subtilis [5] and in the test with Escherichia coli [6] were 200 µg/mL (≈ 470 µM) and 500 µg/mL (≈ 1170 µM), respectively.
For the molecule `COc1ccc(C2C(Cl)C(=O)N2c2nnc(Cn3c(C)nc4ccccc43)s2)cc1` (configuration not stated), the inhibition result with Bacillus subtilis [1], in the test with Escherichia coli [3], with Bacillus subtilis [4] and in the test with Escherichia coli [8] was “Active” each time. The inhibition result with Bacillus subtilis [2] and in the test with Escherichia coli [9] was “inactive” throughout. In addition, the zone of inhibition at 30 µg/mL with Candida albicans was 10 mm; in the test on Aspergillus niger it was less than 10 mm; with Aspergillus flavus it was less than 10 mm. For the same molecule, the minimum inhibitory concentration (MIC) in the test with Bacillus subtilis [5] and in the test on Escherichia coli [6] was 200 µg/mL (≈ 455 µM) each time.
On to `Cc1nc2ccccc2n1Cc1nnc(N2C(=O)C(Cl)C2c2ccc(N)cc2)s1` (configuration not stated), for which the inhibition result with Bacillus subtilis [1], in the test with Escherichia coli [3], in the test with Bacillus subtilis [4], with Bacillus subtilis [7] and in the test with Escherichia coli [8] was “Active” in each case. Also, the zone of inhibition at 30 µg/mL stood at 16 mm in the test with Candida albicans, 10 mm in the test with Aspergillus niger and 10 mm with Aspergillus flavus. The minimal inhibitory concentration (MIC) in the test with Bacillus subtilis [5] is 100 µg/mL (≈ 235 µM); against Escherichia coli [6], 200 µg/mL (≈ 471 µM). For the same molecule, the inhibition result in the test with Escherichia coli [9] is “inactive”.
`Cc1ccc(C2C(Cl)C(=O)N2c2nnc(Cn3c(C)nc4ccccc43)s2)cc1` (configuration not stated): the inhibition entry with Bacillus subtilis [2], with Bacillus subtilis [11] and with Escherichia coli [9] was “inactive” each time. The inhibition result with Escherichia coli [3] and in the test on Bacillus subtilis [4] was “Active” throughout. Further, the zone of inhibition at 30 µg/mL with Candida albicans is less than 10 mm; in the test on Aspergillus niger, 10 mm; with Aspergillus flavus, 16 mm. The MIC in the test with Bacillus subtilis [5] and in the test with Escherichia coli [6] was 500 µg/mL (≈ 1180 µM) in each case.

The record behind these values is ChEMBL document CHEMBL1158335, “Synthesis and evaluation of some new benzimidazole derivatives as potential antimicrobial agents” (2009).
